Source: ChEMBL document CHEMBL1140927, “Discovery of N-(3-fluorophenyl)-1-[(4-([(3S)-3-methyl-1-piperazinyl]methyl)phenyl)acetyl]-4-piperidinamine (GSK962040), the first small molecule motilin receptor agonist clinical candidate” (J Med Chem, 2009)

What was measured:
[1] = target: T1, Cytochrome P450 3A4 (Homo sapiens, UniProt P08684); assay: Inhibition of human CYP3A4 expressed in Escherichia coli using diethoxyfluorescein substrate measured in 0 to 5 mins by time dependent inhibition assay; assay type: ADME
T1 sequence (P08684 whole entry): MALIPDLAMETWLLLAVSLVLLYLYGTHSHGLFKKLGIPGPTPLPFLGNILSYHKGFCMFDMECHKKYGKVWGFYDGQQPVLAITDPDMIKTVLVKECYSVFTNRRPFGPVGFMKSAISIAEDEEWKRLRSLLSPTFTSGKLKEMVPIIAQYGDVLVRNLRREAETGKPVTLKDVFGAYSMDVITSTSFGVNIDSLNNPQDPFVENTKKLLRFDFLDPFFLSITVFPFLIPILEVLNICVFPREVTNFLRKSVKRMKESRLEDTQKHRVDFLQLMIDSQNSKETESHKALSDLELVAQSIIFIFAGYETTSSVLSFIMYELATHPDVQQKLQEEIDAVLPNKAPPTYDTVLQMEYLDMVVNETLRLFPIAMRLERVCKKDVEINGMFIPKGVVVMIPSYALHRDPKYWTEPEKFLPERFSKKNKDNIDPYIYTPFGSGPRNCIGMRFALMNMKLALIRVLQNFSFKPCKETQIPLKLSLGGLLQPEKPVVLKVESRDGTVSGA

[2] = test system: Stomach; assay: Potentiation of electric field stimulated-rabbit gastric antrum contraction at 1 uM; assay type: functional, Oryctolagus cuniculus
Procedure, shortened: (§1)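 Isolated native rabbit gastric antrum tissue. Cholinergic contractions are evoked by electrical field stimulation (EFS), and compound is added at the stated concentration. The read-out is % potentiation of EFS-evoked contractions, n = 4-8.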

[3] = target: T1, Cytochrome P450 3A4; assay: Inhibition of human CYP3A4 expressed in Escherichia coli using diethoxyfluorescein substrate measured in 25 to 30 mins by time dependent inhibition assay; assay type: ADME
[4] = Half life in rabbit gastric antrum native tissue at 3 uM; assay type: ADME, tissue-based, Oryctolagus cuniculus, Stomach
[5] = test system: Stomach; assay: Potentiation of electric field stimulated-rabbit gastric antrum contraction at 0.3 uM; assay type: functional, Oryctolagus cuniculus; procedure, shortened: as §1
[6] = target: T2, Motilin receptor (Homo sapiens, UniProt O43193); assay: Intrinsic activity at human recombinant motilin receptor expressed in CHO cells relative to motilin; assay type: cell-based
T2 sequence (O43193 whole entry): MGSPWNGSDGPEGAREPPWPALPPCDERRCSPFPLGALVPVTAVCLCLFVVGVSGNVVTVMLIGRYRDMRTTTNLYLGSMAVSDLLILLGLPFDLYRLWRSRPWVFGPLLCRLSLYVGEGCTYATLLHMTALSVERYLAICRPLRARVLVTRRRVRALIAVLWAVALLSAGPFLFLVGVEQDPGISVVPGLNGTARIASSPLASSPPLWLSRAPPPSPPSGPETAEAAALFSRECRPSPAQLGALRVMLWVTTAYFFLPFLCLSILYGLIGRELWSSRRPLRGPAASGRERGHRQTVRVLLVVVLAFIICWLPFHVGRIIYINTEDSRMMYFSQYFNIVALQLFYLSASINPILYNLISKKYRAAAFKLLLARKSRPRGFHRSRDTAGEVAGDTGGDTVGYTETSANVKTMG
Procedure, shortened: (§2)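 CHO-K1 cells stably transfected with human motilin receptor, grown in DMEM/HamF-12 with 10% FBS, 2 mM GlutaMAX, 1 mg/mL Geneticin; seeded 10 000 cells/well, 24 h. Loaded with Fluo 4 (2.5 µM) in Tyrodes with probenecid, 1 h at 37.5 °C. Compound top final 12 µM, 1-in-4 dilutions; fluorescence read over 1 min; max change over baseline, four-parameter logistic fit; intrinsic activity = curve maximum relative to motilin maximum.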

[7] = test system: Stomach; assay: Potentiation of electric field stimulated-rabbit gastric antrum contraction at 3 uM; assay type: functional, Oryctolagus cuniculus
Procedure, shortened: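 Isolated rabbit gastric antrum; cholinergic contractions evoked by electrical field stimulation, compound response expressed as % potentiation of EFS-evoked contraction, n = 4-8.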

[8] = test system: Stomach; assay: Potentiation of electric field stimulated-rabbit gastric antrum contraction at 0.1 uM; assay type: functional, Oryctolagus cuniculus; procedure, shortened: as §1
[9] = Aqueous solubility of the compound; assay type: physicochemical; conditions: aqueous medium
[10] = Half life in rabbit gastric antrum native tissue at 0.3 uM; assay type: ADME, tissue-based, Oryctolagus cuniculus, Stomach
[11] = target: T1, Cytochrome P450 3A4; assay: Inhibition of human CYP3A4 expressed in Escherichia coli using diethoxyfluorescein substrate assessed as decrease in enzyme activity by time dependent inhibition assay; assay type: ADME; parameters: unit not given here
[12] = target: T2, Motilin receptor; assay: Agonist activity at human recombinant motilin receptor expressed in CHO cells assessed as increase in intracellular calcium by FLIPR assay; assay type: functional, cell-based; procedure, shortened: as §2
[13] = target: T1, Cytochrome P450 3A4; assay: Inhibition of human CYP3A4 expressed in Escherichia coli using diethoxyfluorescein substrate by time dependent inhibition assay; assay type: ADME
[14] = target: Cytochrome P450 2C19 (Homo sapiens, UniProt P33261); assay: Inhibition of human CYP2C19; assay type: ADME
Sequence of Cytochrome P450 2C19 (P33261 whole entry): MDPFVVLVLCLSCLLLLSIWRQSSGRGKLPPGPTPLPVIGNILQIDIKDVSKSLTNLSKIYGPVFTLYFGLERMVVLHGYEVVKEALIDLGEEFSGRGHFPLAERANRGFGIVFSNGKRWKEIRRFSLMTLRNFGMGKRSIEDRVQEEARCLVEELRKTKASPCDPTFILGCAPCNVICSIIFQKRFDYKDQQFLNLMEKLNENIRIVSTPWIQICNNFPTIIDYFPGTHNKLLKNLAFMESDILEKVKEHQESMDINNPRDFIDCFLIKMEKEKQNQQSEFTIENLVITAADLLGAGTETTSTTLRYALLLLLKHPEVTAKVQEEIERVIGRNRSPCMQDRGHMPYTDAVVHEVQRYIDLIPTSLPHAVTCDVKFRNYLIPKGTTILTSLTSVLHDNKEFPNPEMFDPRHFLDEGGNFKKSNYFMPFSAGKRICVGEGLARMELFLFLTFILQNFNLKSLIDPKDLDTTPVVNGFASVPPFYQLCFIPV

[15] = target: Cytochrome P450 2C9 (Homo sapiens, UniProt P11712); assay: Inhibition of human CYP2C9; assay type: ADME
Sequence of Cytochrome P450 2C9 (P11712 whole entry): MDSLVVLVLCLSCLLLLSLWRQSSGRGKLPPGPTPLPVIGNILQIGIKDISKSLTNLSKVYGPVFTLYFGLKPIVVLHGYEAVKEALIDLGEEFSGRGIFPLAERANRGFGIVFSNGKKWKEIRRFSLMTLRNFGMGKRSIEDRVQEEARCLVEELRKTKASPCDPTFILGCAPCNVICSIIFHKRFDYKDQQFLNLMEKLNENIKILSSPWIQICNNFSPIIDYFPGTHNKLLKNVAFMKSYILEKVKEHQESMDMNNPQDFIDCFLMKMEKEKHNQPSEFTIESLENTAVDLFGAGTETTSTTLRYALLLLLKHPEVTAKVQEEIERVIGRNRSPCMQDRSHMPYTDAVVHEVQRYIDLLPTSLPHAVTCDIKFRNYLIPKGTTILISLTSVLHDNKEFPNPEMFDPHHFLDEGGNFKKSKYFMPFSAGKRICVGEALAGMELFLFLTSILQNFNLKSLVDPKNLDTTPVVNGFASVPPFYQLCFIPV

[16] = target: Voltage-gated inwardly rectifying potassium channel KCNH2 (Homo sapiens, UniProt Q12809); assay: Binding affinity to human ERG
Sequence of Voltage-gated inwardly rectifying potassium channel KCNH2 (Q12809 whole entry): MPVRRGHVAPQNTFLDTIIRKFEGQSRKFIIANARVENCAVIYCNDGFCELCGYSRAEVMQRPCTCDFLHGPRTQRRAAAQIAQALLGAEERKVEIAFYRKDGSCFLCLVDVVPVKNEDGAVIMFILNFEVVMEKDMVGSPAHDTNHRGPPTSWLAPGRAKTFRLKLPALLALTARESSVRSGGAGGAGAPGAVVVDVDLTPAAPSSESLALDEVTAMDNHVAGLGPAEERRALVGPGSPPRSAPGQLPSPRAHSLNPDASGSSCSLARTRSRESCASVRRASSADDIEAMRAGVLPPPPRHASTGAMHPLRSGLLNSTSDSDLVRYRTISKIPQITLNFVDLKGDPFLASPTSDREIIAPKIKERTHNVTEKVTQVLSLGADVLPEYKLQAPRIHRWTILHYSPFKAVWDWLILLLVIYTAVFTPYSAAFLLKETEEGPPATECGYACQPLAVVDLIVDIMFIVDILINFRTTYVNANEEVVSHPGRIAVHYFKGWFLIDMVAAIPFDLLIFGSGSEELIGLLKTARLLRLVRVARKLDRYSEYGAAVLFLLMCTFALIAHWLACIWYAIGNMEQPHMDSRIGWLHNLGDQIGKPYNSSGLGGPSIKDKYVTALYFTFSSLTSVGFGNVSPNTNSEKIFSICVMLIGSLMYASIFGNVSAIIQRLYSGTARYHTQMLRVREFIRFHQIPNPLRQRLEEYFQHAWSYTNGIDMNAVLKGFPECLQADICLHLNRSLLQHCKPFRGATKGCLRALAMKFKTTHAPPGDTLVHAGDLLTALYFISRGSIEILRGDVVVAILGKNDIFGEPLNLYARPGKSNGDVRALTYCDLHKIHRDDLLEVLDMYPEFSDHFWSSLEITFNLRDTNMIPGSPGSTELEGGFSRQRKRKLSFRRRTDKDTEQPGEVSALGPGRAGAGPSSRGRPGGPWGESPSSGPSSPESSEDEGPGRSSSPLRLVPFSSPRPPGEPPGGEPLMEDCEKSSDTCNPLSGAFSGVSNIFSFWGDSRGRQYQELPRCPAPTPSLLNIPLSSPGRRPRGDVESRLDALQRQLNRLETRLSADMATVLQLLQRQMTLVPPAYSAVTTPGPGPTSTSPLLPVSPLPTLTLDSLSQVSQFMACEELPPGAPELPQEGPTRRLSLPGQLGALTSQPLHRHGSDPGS

[17] = target: Cytochrome P450 2D6 (Homo sapiens, UniProt P10635); assay: Inhibition of human CYP2D6; assay type: ADME
Sequence of Cytochrome P450 2D6 (P10635 whole entry): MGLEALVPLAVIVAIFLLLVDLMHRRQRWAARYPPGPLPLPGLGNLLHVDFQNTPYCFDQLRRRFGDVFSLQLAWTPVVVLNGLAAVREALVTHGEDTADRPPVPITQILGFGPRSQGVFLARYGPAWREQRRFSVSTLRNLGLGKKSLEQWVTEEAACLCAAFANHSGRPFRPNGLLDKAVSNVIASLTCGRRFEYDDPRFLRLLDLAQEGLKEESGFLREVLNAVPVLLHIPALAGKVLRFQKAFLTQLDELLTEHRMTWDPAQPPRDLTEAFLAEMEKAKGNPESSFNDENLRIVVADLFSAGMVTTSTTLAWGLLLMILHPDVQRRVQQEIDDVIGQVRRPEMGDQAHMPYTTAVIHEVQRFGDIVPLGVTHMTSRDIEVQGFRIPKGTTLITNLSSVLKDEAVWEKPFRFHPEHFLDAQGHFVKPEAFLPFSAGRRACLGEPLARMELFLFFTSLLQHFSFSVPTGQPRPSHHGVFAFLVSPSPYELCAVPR

[18] = target: T3, Cytochrome P450 1A2 (Homo sapiens, UniProt P05177); assay: Inhibition of human CYP1A2; assay type: ADME
T3 sequence (P05177 whole entry): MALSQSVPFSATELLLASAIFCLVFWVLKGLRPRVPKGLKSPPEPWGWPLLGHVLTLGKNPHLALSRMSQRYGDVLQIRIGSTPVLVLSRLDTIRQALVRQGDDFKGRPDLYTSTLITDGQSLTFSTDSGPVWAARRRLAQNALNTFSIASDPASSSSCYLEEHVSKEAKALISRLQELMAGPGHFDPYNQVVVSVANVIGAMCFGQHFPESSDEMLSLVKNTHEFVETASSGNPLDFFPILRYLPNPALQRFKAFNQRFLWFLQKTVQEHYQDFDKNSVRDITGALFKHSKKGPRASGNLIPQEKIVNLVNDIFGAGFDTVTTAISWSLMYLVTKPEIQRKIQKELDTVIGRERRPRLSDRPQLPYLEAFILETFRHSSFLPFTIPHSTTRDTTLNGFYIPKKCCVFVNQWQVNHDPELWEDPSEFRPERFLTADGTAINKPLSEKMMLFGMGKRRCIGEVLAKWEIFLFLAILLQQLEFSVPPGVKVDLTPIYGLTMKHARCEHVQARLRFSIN

[19] = target: T1, Cytochrome P450 3A4; assay: Inhibition of human CYP3A4 expressed in Escherichia coli using 7BQ substrate by time dependent inhibition assay; assay type: ADME
[20] = test system: Rattus norvegicus; assay: AUC (0 to t) in Sprague-Dawley rat at 5 mg/kg, po; assay type: ADME, organism-based, Plasma; parameters: dose 5 mg/kg, route oral; conditions: in vivo
Procedure, shortened: (§3)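 Male Sprague-Dawley rats (n = 3), HCl salt suspended in 1% w/v methylcellulose at 1 mg free base/mL, oral gavage 5 mL/kg for 5 mg free base/kg; serial blood up to 12 h (8 h in a second study); diluted blood analysed by LC/MS/MS, LLQ 5 ng/mL.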

[21] = Cmax in Sprague-Dawley rat at 5 mg/kg, po; assay type: ADME, organism-based; parameters: dose 5 mg/kg, route oral; conditions: in vivo; procedure, shortened: as §3
[22] = Tmax in Sprague-Dawley rat at 5 mg/kg, po; assay type: ADME, organism-based; parameters: dose 5 mg/kg, route oral; conditions: in vivo; procedure, shortened: as §3
[23] = Protein binding in human plasma; assay type: ADME, cell-free; conditions: read-out: PPB (converted)
[24] = Oral bioavailability in Beagle dog; assay type: ADME, organism-based, Canis lupus familiaris; conditions: in vivo
Procedure, shortened: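 Three dogs, two study days 7 days apart: 1 h IV infusion of 2 mg free base/kg in 0.9% saline (0.4 mg/mL, 5 mL/kg/h), then same dogs oral gavage 5 mg free base/kg in 1% methylcellulose (1 mg/mL, 5 mL/kg); serial blood up to 30 h; LC/MS/MS, LLQ 5 ng/mL.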

[25] = Protein binding in rat plasma; assay type: ADME, cell-free; conditions: read-out: PPB (converted)
[26] = Oral bioavailability in Sprague-Dawley rat; assay type: ADME, organism-based; conditions: in vivo
Procedure, shortened: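 Male Sprague-Dawley rats (n = 3), two study days 2 days apart: 1 h IV infusion of 1 mg free base/kg in 0.9% saline (0.2 mg/mL, 5 mL/kg/h), then oral gavage 5 mg free base/kg in 1% methylcellulose; serial blood up to 12 h; LC/MS/MS, LLQ 5 ng/mL.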

[27] = target: Growth hormone secretagogue receptor type 1 (Homo sapiens, UniProt Q92847); assay: Agonist activity at human Ghrelin receptor; assay type: functional
Sequence of Growth hormone secretagogue receptor type 1 (Q92847 whole entry): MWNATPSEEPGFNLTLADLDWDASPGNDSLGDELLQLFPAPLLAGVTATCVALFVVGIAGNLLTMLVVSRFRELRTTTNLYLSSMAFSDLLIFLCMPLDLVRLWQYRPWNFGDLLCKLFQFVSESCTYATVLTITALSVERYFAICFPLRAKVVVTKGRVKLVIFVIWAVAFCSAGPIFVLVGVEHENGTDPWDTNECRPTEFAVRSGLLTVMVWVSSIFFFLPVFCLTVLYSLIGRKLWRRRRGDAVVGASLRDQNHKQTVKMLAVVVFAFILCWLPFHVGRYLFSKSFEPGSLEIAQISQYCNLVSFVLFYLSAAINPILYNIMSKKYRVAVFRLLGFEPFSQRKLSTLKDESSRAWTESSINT

CC[C@H]1OC(=O)[C@H](C)[C@@H](O[C@H]2C[C@@](C)(OC)[C@@H](O)[C@H](C)O2)[C@H](C)[C@@H](O[C@@H]2O[C@H](C)C[C@H](N(C)C)[C@H]2O)[C@](C)(O)C[C@@H](C)C(=O)[C@H](C)[C@@H](O)[C@]1(C)O [ERYTHROMYCIN]
IC50 [1]: 1.9 µM | Activity [2]: 189% | IC50 [3]: 0.19 µM | half-life at 3 µM [4]: 24 min | Activity [5]: 69% | Intrinsic activity [6]: 1.3 | Activity [7]: 490% | Activity [8]: 14%

C[C@@H]1CN(Cc2ccc(-c3cccnc3C(=O)N3CCC(Nc4ccc(F)cc4)CC3)cc2)C[C@H](C)N1.Cl
solubility [9]: ≥ 1 µg/mL

CCCC[C@H](NC(=O)[C@H](CCCNC(=N)N)NC(=O)[C@H](CCC(N)=O)NC(=O)[C@H](CC(C)C)NC(=O)[C@H](CCC(=O)O)NC(=O)CNC(=O)[C@H](Cc1ccc(O)cc1)NC(=O)[C@@H](NC(=O)[C@H](Cc1ccccc1)NC(=O)[C@@H](NC(=O)[C@@H]1CCCN1C(=O)[C@@H](NC(=O)[C@@H](N)Cc1ccccc1)C(C)C)[C@@H](C)CC)[C@@H](C)O)C(=O)N[C@@H](CCC(N)=O)C(=O)N[C@@H](CCC(=O)O)C(=O)N[C@@H](CCCCN)C(=O)N[C@@H](CCC(=O)O)C(=O)N[C@@H](CCCNC(=N)N)C(=O)N[C@@H](CC(N)=O)C(=O)N[C@@H](CCCCN)C(=O)NCC(=O)N[C@@H](CCC(N)=O)C(=O)O
Activity [5]: 740% | Activity [8]: 721% | half-life at 0.3 µM [10]: 11.4 min

CC(C(=O)N1CCC(Nc2ccc(F)cc2)CC1)c1ccc(CN2C[C@@H](C)N[C@@H](C)C2)cc1 (stereo partly specified)
Intrinsic activity [6]: 1.1 | Activity [11]: 7.6 | EC50 [12]: 31.6 nM | IC50 [13]: 8.7 µM

C[C@@H]1CN(Cc2ccc(CCC(=O)N3CCC(Nc4ccc(F)cc4)CC3)cc2)C[C@H](C)N1
Intrinsic activity [6]: 0.9 | EC50 [12]: 50.1 nM

C[C@@H]1CN(Cc2ccc(-c3cccnc3C(=O)N3CCC(Nc4ccc(F)cc4)CC3)cc2)C[C@H](C)N1
IC50 [1]: 20 µM | IC50 [3]: 1.4 µM | IC50 [14]: > 23 µM | IC50 [15]: > 23 µM | IC50 [16]: > 31.6 µM | Activity [7]: 343% | IC50 [17]: > 23 µM | EC50 [12]: 3.98 nM | IC50 [18]: > 23 µM

C[C@H]1CN(Cc2ccc(CC(=O)N3CCC(Nc4cccc(F)c4)CC3)cc2)CCN1.Cl
solubility [9]: > 1 µg/mL

C[C@H]1CN(Cc2ccc(CCC(=O)N3CCC(Nc4cccc(F)c4)CC3)cc2)CCN1
Intrinsic activity [6]: 1 | Activity [11]: 3.2 | IC50 [19]: 18 µM | EC50 [12]: 25.1 nM | IC50 [13]: 10 µM

C[C@@H]1CN(Cc2ccc(CC(=O)N3CCC(Nc4cccc(F)c4)CC3)cc2)CCN1
Intrinsic activity [6]: 0.7 | EC50 [12]: 20 nM

CC[C@H](C)[C@H](NC(=O)[C@@H]1CCCN1C(=O)[C@@H](NC(=O)[C@@H](N)Cc1ccccc1)C(C)C)C(=O)N[C@@H](Cc1ccccc1)C(=O)N[C@H](C(=O)N[C@@H](Cc1ccc(O)cc1)C(=O)NCC(=O)N[C@@H](CCC(=O)O)C(=O)N[C@@H](CC(C)C)C(=O)N[C@@H](CCC(N)=O)C(=O)N[C@@H](CCCNC(=N)N)C(=O)N[C@@H](CCSC)C(=O)N[C@@H](CCC(N)=O)C(=O)N[C@@H](CCC(=O)O)C(=O)N[C@@H](CCCCN)C(=O)N[C@@H](CCC(=O)O)C(=O)N[C@@H](CCCNC(=N)N)C(=O)N[C@@H](CC(N)=O)C(=O)N[C@@H](CCCCN)C(=O)NCC(=O)N[C@@H](CCC(N)=O)C(=O)O)[C@@H](C)O
Intrinsic activity [6]: 1 | EC50 [12]: 0.0398 nM

C[C@H]1CN(Cc2ccc(CCC(=O)N3CCC(Nc4ccc(F)cc4)CC3)cc2)CCN1
Intrinsic activity [6]: 1.2 | EC50 [12]: 63.1 nM

C[C@H]1CN(Cc2ccc(CC(=O)N3CCC(Nc4ccc(F)cc4)CC3)cc2)CCN1
Intrinsic activity [6]: 0.8 | EC50 [12]: 10 nM

C[C@@H]1CN(Cc2ccc(C(C)(C)C(=O)N3CCC(Nc4ccc(F)cc4)CC3)cc2)C[C@H](C)N1
Intrinsic activity [6]: 0.7 | Activity [11]: 6.1 | EC50 [12]: 31.6 nM | IC50 [13]: 4.7 µM

C[C@@H]1CN(Cc2ccc(CC(=O)N3CCC(Nc4ccc(F)cc4)CC3)cc2)C[C@H](C)N1
Intrinsic activity [6]: 0.9 | Activity [11]: 2.7 | IC50 [19]: 59 µM | EC50 [12]: 39.8 nM | IC50 [13]: 41 µM

C[C@H]1CN(Cc2ccc(CC(=O)N3CCC(Nc4cccc(F)c4)CC3)cc2)CCN1
Intrinsic activity [6]: 0.9

C[C@H]1CN(Cc2ccc(CC(=O)N3CCC(Nc4cccc(C#N)c4)CC3)cc2)CCN1
Activity [2]: 462% | AUC [20]: 2.8 kg·min/L | Activity [5]: 218% | Intrinsic activity [6]: 1.1 | Activity [11]: 2 | Cmax [21]: 200 nM | IC50 [19]: 58 µM | EC50 [12]: 3.98 nM | Activity [8]: 98% | IC50 [13]: 36 µM | Tmax [22]: 240 min

C[C@H]1CN(Cc2ccc(CC(=O)N3CCC(Nc4cccc(F)c4)CC3)cc2)CCN1 [CAMICINAL]
Activity [2]: 108% | fraction unbound [23]: 0.17 | AUC [20]: 12 kg·min/L | half-life at 3 µM [4]: 46.9 min | Activity [5]: 53% | bioavailability [24]: 51% | IC50 [14]: > 100 µM | fraction unbound [25]: 0.37 | Activity [11]: 1.4 | IC50 [15]: > 100 µM | IC50 [16]: 15.8 µM | Cmax [21]: 400 nM | Activity [7]: 248% | IC50 [17]: 34 µM | bioavailability [26]: 48% | EC50 [12]: 12.6 nM | IC50 [18]: > 100 µM | EC50 [27]: > 1 µM | Tmax [22]: 120 min
